Measured values as given in ChEMBL document CHEMBL1667760, “Synthesis and biological evaluation of 3,5-diaryl isoxazoline/isoxazole linked 2,3-dihydroquinazolinone hybrids as anticancer agents” (2011).
Activity calls are given as the source filed them. The calls are words filed in the database; no cut-off is given here.

Columns and labels:
CCRF-CEM = assay: Cytotoxicity against human CCRF-CEM cells after 48 hrs by sulforhodamine B assay; type: functional
Method in brief: (§1)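 Run by the NCI 60-cell-line screen. A one-dose pre-test was done first, followed by the main test over a 5-log dose range (10^-4 to 10^-8 M). Results are reported as log molar GI50 (50% net growth inhibition), TGI (total growth inhibition) and LC50 (50% net cell death), with mean-graph midpoints across all lines.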

MCF7 [1] = assay: Cytotoxicity against human MCF7 cells at 5 uM after 24 hrs by MTT assay
M14 = assay: Cytotoxicity against human M14 cells after 48 hrs by sulforhodamine B assay; type: functional; conditions: M14, 48 h; method in brief: as §1
T47D = assay: Cytotoxicity against human T47D cells after 48 hrs by sulforhodamine B assay; type: functional
Method in brief: (§2)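 NCI 60-cell-line panel screen of human tumor lines: a one-dose pre-test, then the main test over a 5-log range (10^-4–10^-8 M). GI50, TGI and LC50 are reported as log molar concentrations for 50% net growth inhibition, total growth inhibition and 50% net cell death. Mean graph midpoints are also calculated.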

SK-MEL-28 = assay: Cytotoxicity against human SK-MEL-28 cells after 48 hrs by sulforhodamine B assay; type: functional; conditions: SK-MEL-28, 48 h; method in brief: as §1
SW-620 = assay: Cytotoxicity against human SW620 cells after 48 hrs by sulforhodamine B assay; type: functional; conditions: SW-620, 48 h; method in brief: as §2
MCF7 [2] = assay: Cytotoxicity against human MCF7 cells after 48 hrs by sulforhodamine B assay; type: functional; conditions: MCF7, 48 h
Method in brief: (§3)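 Cells were grown in RPMI 1640 with 10% FBS and 2 mM L-glutamine, plated at densities set by doubling time, and pre-incubated 24 h at 37 °C, 5% CO2. Drugs were tested at 0.1, 1, 10 and 100 µM in triplicate wells for 48 h continuous exposure. Cells were fixed with 10% TCA (final) and stained with 0.4% SRB. A540 was read against a 690 nm reference, and percent growth was calculated relative to control. Experiments were repeated three times.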

HCT-116 = assay: Cytotoxicity against human HCT116 cells after 48 hrs by sulforhodamine B assay; type: functional; conditions: HCT-116, 48 h; method in brief: as §1
EKVX = assay: Cytotoxicity against human EKVX cells after 48 hrs by sulforhodamine B assay; type: functional
Method in brief: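 Run by the NCI 60 human tumour cell line screen. A one-dose pre-test across sixty lines came first. The main test then used a 5-log dose range (10^-4–10^-8 M). Values derived per cell line were GI50 (log molar concentration for 50% net growth inhibition), TGI (total growth inhibition) and LC50 (50% net cell death).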

BT-549 = assay: Cytotoxicity against human BT549 cells after 48 hrs by sulforhodamine B assay; type: functional; conditions: BT-549, 48 h; method in brief: as §1
MCF7 [3] = assay: Reduction of cyclin A expression in human MCF7 cells at 5 uM after 24 hrs by Western blotting; type: functional, cell-based
Method in brief: (§4)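 MCF-7 cells, kept in DMEM with 10% fetal calf serum at 37 °C under 5% CO2, treated 24 h. Lysis in ice-cold RIPA with protease inhibitors; Bradford quantitation; 30 µg protein per lane on 12% SDS-PAGE, then PVDF. Primary antibodies (1:500) at 4 °C overnight; HRP secondary (1:2000); chemiluminescence detection; β-actin loading control.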

PC-3 = assay: Cytotoxicity against human PC3 cells after 48 hrs by sulforhodamine B assay; type: functional; conditions: PC-3, 48 h; method in brief: as §3
Tubulin (Homo sapiens) = Tubulin (Homo sapiens) (UniProt P68371+Q9H4B7+P0DPH7+P68366+Q13509+Q71U36+P04350+Q3ZCM7+P07437+P68363+Q9BQE3+Q6PEY2+Q13885+Q9BVA1+Q9BUF5); assay: Inhibition of tubulin polymerization in human MCF7 cells assessed as disrupted microtubule organization at 5 uM after 48 hrs by microscopic analysis; type: cell-based
Method in brief: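 MCF-7 cells on coverslips incubated 48 h with or without compound. Fixed in 3% paraformaldehyde/0.02% glutaraldehyde, permeabilized in -20 °C methanol, blocked with 1% BSA. Stained with mouse monoclonal anti-tubulin and FITC secondary; confocal imaging to judge microtubule network integrity.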

MDA-MB-435 = assay: Cytotoxicity against human MDA-MB-435 cells after 48 hrs by sulforhodamine B assay; type: functional; conditions: MDA-MB-435, 48 h; method in brief: as §1
MCF7 [4] = assay: Induction of apoptosis in human MCF7 cells assessed as nuclear fragmentation at 5 uM after 48 hrs by DAPI staining; type: functional, cell-based
Method in brief: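 MCF-7 cells grown on glass coverslips and incubated 48 h with or without compound. Fixed in 3% paraformaldehyde/0.02% glutaraldehyde in PBS, stained with DAPI, and nuclear morphology examined by fluorescence microscopy.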

IGROV-1 = assay: Cytotoxicity against human IGROV1 cells after 48 hrs by sulforhodamine B assay; type: functional; conditions: IGROV-1, 48 h; method in brief: as §1
SNB-19 = assay: Cytotoxicity against human SNB19 cells after 48 hrs by sulforhodamine B assay; type: functional; conditions: SNB-19, 48 h; method in brief: as §2
[5] = Cytotoxicity against human Hs 578T cells after 48 hrs by sulforhodamine B assay; type: functional; method in brief: as §1
NCI-H460 = assay: Cytotoxicity against human NCI-H460 cells after 48 hrs by sulforhodamine B assay; type: functional; conditions: NCI-H460, 48 h; method in brief: as §1
SK-OV-3 = assay: Cytotoxicity against human SKOV3 cells after 48 hrs by sulforhodamine B assay; type: functional; conditions: SK-OV-3, 48 h; method in brief: as §1
MCF7 [6] = assay: Reduction of cyclin B expression in human MCF7 cells at 5 uM after 24 hrs by Western blotting; type: functional, cell-based; method in brief: as §4
OVCAR-5 = assay: Cytotoxicity against human OVCAR5 cells after 48 hrs by sulforhodamine B assay; type: functional; conditions: OVCAR-5, 48 h; method in brief: as §1
NCI-H226 = assay: Cytotoxicity against human NCI-H226 cells after 48 hrs by sulforhodamine B assay; type: functional; conditions: NCI-H226, 48 h; method in brief: as §1
HOP-62 = assay: Cytotoxicity against human HOP62 cells after 48 hrs by sulforhodamine B assay; type: functional; conditions: HOP-62, 48 h; method in brief: as §1
[7] = read-out: pLC50 (the source's name) (converted)

In the case of `COc1cc(C2NC(=O)c3ccccc3N2)ccc1OCCCCCOc1c(OC)cc(C2=NOC(c3cc(OC)c(OC)c(OC)c3)C2)cc1OC` (stereo not given), the GI50 (CCRF-CEM) is reported as 0.631 µM, the CC50 (CCRF-CEM; [7]) is reported as > 100 µM and the TGI (CCRF-CEM; read-out: pTGI) is reported as > 100 µM. For the same compound, the Activity (MCF7 [1]) was “Active”, the GI50 (M14) was 20.9 µM and the CC50 (M14; [7]) was > 100 µM. For the same compound, the TGI (M14; read-out: pTGI) was > 100 µM, the GI50 (T47D) was 0.191 µM and the CC50 (T47D; [7]) was > 100 µM. For the same compound, the TGI (T47D; read-out: pTGI) was > 100 µM, the GI50 (SK-MEL-28) was 5.25 µM and the CC50 (SK-MEL-28; [7]) was > 100 µM. The TGI (SK-MEL-28; read-out: pTGI) was > 100 µM, the GI50 (SW-620) was 10.2 µM and the CC50 (SW-620; [7]) was > 100 µM. For the same compound, the TGI (SW-620; read-out: pTGI) was > 100 µM, the GI50 (MCF7 [2]) was 0.282 µM and the CC50 (MCF7 [2]; [7]) was > 100 µM. For the same compound, the TGI (MCF7 [2]; read-out: pTGI) was > 100 µM, the GI50 (HCT-116) was 0.708 µM and the CC50 (HCT-116; [7]) was > 100 µM. The TGI (HCT-116; read-out: pTGI (converted)) was 40.7 µM, the CC50 (EKVX; [7]) was > 100 µM and the TGI (EKVX; read-out: pTGI) was > 100 µM. The CC50 (BT-549; [7]) was > 100 µM, the TGI (BT-549; read-out: pTGI) was > 100 µM and the Activity (MCF7 [3]) was “Active”. The LC50 (PC-3) was > 100 µM, the GI50 (PC-3; read-out: pGI50 (converted)) was 28.8 µM and the TGI (PC-3; read-out: pTGI) was > 100 µM. The inhibition (Tubulin (Homo sapiens)) was “Active”, the GI50 (MDA-MB-435) was 0.417 µM and the CC50 (MDA-MB-435; [7]) was > 100 µM. For the same compound, the TGI (MDA-MB-435; read-out: pTGI) was > 100 µM, the inhibition (MCF7 [4]) was “Active” and the GI50 (IGROV-1) was 1.12 µM. For the same compound, the CC50 (IGROV-1; [7]) was > 100 µM, the TGI (IGROV-1; read-out: pTGI (converted)) was 50.1 µM and the GI50 (SNB-19) was 16.6 µM. The CC50 (SNB-19; [7]) was > 100 µM, the TGI (SNB-19; read-out: pTGI) was > 100 µM and the GI50 [5] was 16.6 µM. The CC50 [5, 7] was > 100 µM, the TGI ([5]; read-out: pTGI) was > 100 µM and the GI50 (NCI-H460) was 13.5 µM. The CC50 (NCI-H460; [7]) was > 100 µM, the TGI (NCI-H460; read-out: pTGI (converted)) was 60.3 µM and the GI50 (SK-OV-3) was 25.1 µM. For the same compound, the CC50 (SK-OV-3; [7]) was > 100 µM, the TGI (SK-OV-3; read-out: pTGI) was > 100 µM and the Activity (MCF7 [6]) was “Active”. The GI50 (OVCAR-5) was 36.3 µM, the CC50 (OVCAR-5; [7]) was > 100 µM and the TGI (OVCAR-5; read-out: pTGI) was > 100 µM. For the same compound, the GI50 (NCI-H226) was 3.39 µM, the CC50 (NCI-H226; [7]) was > 100 µM and the TGI (NCI-H226; read-out: pTGI) was > 100 µM. The GI50 (HOP-62) was 19.1 µM, the CC50 (HOP-62; [7]) was > 100 µM and the TGI (HOP-62; read-out: pTGI (converted)) was 81.3 µM.
